An excerpt weighted towards active compounds, which were near 1.6% of everything screened.
DNA FID counter: compounds displacing fluorescent DNA intercalator, primary screen, artefact control for HCV NS3 helicase inhibitor project, biochemical, FID fluorescence; DNA fluorescent intercalator displacement; inhibition, % at 7.9 µM; 290,000 compounds, 0.17% hits; in the data active = inhibition above about 37%;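 also: 0% = vehicle and 100% = reference compound; higher means more ethidium bromide displaced from hairpin DNA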
UBC13 polyUb: UBC13 polyubiquitin chain formation inhibitors, primary screen, biochemical, TR-FRET, uHTS; 330,000 compounds, 0.47% hits; inhibition, % at 20 µM; AID 485273, 2010; Ubiquitin-conjugating enzyme E2 N (Homo sapiens), P61088; in the data active = inhibition above about 45%, passing the limit was not always enough
Target sequence (P61088 whole entry, looked up): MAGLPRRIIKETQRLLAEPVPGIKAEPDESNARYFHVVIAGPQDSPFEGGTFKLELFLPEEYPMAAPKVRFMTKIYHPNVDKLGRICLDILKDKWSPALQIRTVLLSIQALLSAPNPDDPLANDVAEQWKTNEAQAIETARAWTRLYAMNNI
Apaf-1 inh: inhibitors of human Apaf-1 apoptosome, primary screen, biochemical, DEVD-Rh110 fluorescence, uHTS; 330,000 compounds, 0.71% hits; inhibition, % at 20 µM; Apoptotic protease-activating factor 1 (Homo sapiens), O14727; reconstituted apoptosome caspase-3 activity; active = inhibition of at least 40% at 20 µM;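 also: plate controls were DMSO wells for no effect and DEVD-CHO caspase inhibitor wells for full effect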
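Assay system: Apoptosome proteins | Medium: pH 7.5 Hepes buffer with CHAPS, BSA, DTT | Also added: Cytochrome c and DEVD-Rh110 substrate | Times: 30 min plus 50 min, RT | Detection: Rhodamine 110 fluorescence at Ex 480/Em 540 nm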
Neddyl block: inhibitors of cullin neddylation, primary screen, biochemical, TR-FRET, uHTS, NAE and Ubc12 | NEDD8-conjugating enzyme Ubc12 (Homo sapiens) + NEDD8-activating enzyme E1 regulatory … | calls only at 25 µM | 360,000 compounds, 0.58% hits | AID 651699, 2012; in the data active = inhibition above about 36%
RAD54 inh: inhibitors of human RAD54 branch migration, primary screen, biochemical, fluorescence, single point | RAD54 Holliday junction branch migration, FAM/BHQ fluorescence | inhibition, % at 10.4 µM | 360,000 compounds, 0.14% hits | AID 602329, 2012;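 active = mean normalized replicate activity at least 40 and at least half of replicates scoring 40 or more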;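 also: 0% = median of neutral control wells and 100% = median of positive control wells; inhibitors cause a drop in the FAM fluorescence signal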
RAD52 anneal inh: RAD52 DNA annealing inhibitors, primary screen, biochemical, FRET, single point, set 2; DNA repair protein RAD52 homolog (Homo sapiens), P43351; recombinant RAD52 DNA annealing, FRET fluorescence; inhibition, % at 18.7 µM; 360,000 compounds, 0.46% hits;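 active = every replicate showing at least 50% inhibition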
Casp3 UBC13 ctr: CASP3 inhibitor validation, counterassay for project on UBE2N polyubiquitination blockers, biochemical, one dose. shares compounds with UBC13 polyUb. Recombinant caspase-3, Caspase-Glo 3/7 luminescence, 60 min. inhibition, % at 20 µM. 1,400 compounds, 4% hits;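 active = mean inhibition across replicates above about 26%, limit read from the data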;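 also: plate controls were DMSO with caspase-3 for no effect and DMSO wells lacking enzyme for full effect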
Target sequence (P42574 whole entry, looked up): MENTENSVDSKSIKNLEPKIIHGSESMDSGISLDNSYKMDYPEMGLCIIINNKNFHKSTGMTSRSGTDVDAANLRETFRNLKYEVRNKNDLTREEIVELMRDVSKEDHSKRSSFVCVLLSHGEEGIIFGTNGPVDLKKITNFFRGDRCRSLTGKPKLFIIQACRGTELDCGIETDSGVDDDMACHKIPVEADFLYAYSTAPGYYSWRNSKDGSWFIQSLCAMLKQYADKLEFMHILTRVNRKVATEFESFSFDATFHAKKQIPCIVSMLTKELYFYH
UBC13 confirm: UBC13 polyubiquitination inhibitors, single-point retest, confirmation, biochemical, TR-FRET, single concentration | shares compounds with UBC13 polyUb | 1,400 compounds, 68% hits | inhibition, % at 10 µM | AID 488859, 2010; in the data active = inhibition above about 45%
Starred values were filed as active, the others as inactive; i = inactive; . = not tested or not shown; + = active, no number.

SMILES	DNA FID counter	UBC13 polyUb	Apaf-1 inh	Neddyl block	RAD54 inh	RAD52 anneal inh	Casp3 UBC13 ctr	UBC13 confirm
CCOc1ccc(NC2=CC(=O)C(=O)c3ccccc32)cc1	.	.	.	i	.	-3.3	.	.
CSCCC(NC(=O)c1ccccc1Br)C(=O)NNC(=O)c1csc(N2CCOCC2)n1 (stereo not given)	.	49.9*	0.8	i	4.5	-1.1	-0.6	52.0*
CN(C)S(=O)(=O)c1cccc(COc2ncnc3c(Cl)cc(Cl)cc23)c1	-23.7	63.7*	3.0	i	-4.6	6.7	5.9	76.4*
CCOC(=O)c1c(C)[nH]c(C2=NNC(=NC3CC3)SC2)c1C	-19.1	76.6*	3.0	i	.	.	73.3*	100.6*
COc1ccc(C(C(=O)NC2CCCC2)N(C(=O)c2snc(C(N)=O)c2N)c2cccc(O)c2)cc1 (stereo not given)	-25.8	6.8	8.3	i	-1.1	.	.	.
COc1cc2[nH]c(=O)n(CCCC(=O)N3CC=C(c4ccccc4)CC3)c(=O)c2cc1OC	-8.0	-3.1	23.6	i	3.0	.	.	.
Cc1noc(C)c1NC(=O)Nc1ccc2c(c1)C(=O)N([C@@H](C)CO)C[C@@H](C)[C@@H](CN(C)S(=O)(=O)c1c(C)noc1C)OCCCC[C@@H](C)O2	.	.	.	.	-5.2	-4.5	.	.
CCSc1nc(N)c2c3c(sc2n1)CN(C)CC3	16.8	11.3	-0.2	.	.	.	.	.
CCN(C(=S)NCCOC)c1cccc2ccccc12	-15.0	-2.4	-12.1	i	.	-4.9	.	.
COc1ccc2c3c([nH]c2c1)[C@H](CO)N(C(=O)c1ccccn1)CC31CN(C(=O)C2CC2)C1	.	.	.	.	.	6.6	.	.
C/C(=N\NC(=O)CSCc1ccc([N+](=O)[O-])cc1)c1ccccc1O	0.1	84.4*	8.2	i	-10.0	.	-1.4	95.3*
Cc1cc(=O)oc2cc(OCC(=O)NCCN3CCOCC3)c(Cl)cc12	-10.8	-4.9	1.7	i	.	12.4	.	.
Cc1ccc(/C=C/c2nnc(-c3ccccc3)o2)cc1	-10.1	-1.2	-0.8	i	2.7	.	.	.
CN(C)CC(=O)N1[C@@H]2c3ccc(-c4ccncc4)c(=O)n3C[C@H]1[C@H](CO)[C@H]2C(=O)NC1CCC1	.	.	.	.	2.6	-3.3	.	.
O=C(COC(=O)c1c[nH]c(=O)[nH]c1=O)Nc1cccc([N+](=O)[O-])c1	.	66.3*	-7.8	i	9.9	-9.7	-2.6	75.6*
CCCCN1C(=N)N([C@@H](CN2CCC[C@H]2CN2C(N)=NC[C@@H]2Cc2ccccc2)C(C)C)C[C@H]1Cc1ccccc1	.	46.8*	38.4	i	1.7	16.9	0.5	38.9
CCOC(=O)C1=CCN(S(=O)(=O)c2cccc(Cl)c2)C1c1cccc(Cl)c1 (stereo not given)	.	.	.	.	.	-22.6	.	.
O[C@@H](c1cc(C(F)(F)F)nc2c(C(F)(F)F)cccc12)[C@H]1CCCCN1	.	64.1*	51.9*	i	25.6	14.4	-2.4	44.7
Cc1cccc(C)c1OCc1nnc(SCC(=O)NCCc2ccccc2)o1	-37.7	91.5*	7.3	i	3.0	.	-5.3	2.7
CN(C)CC#Cc1ccc([C@H]2[C@H]3CN(C(=O)c4ccc5c(c4)OCO5)CCCCN3[C@H]2CO)cc1	.	.	.	.	-1.4	1.7	.	.
O=C(Nc1ccc(Cl)c(C(F)(F)F)c1)NC1CC2CCCC(C1)N2Cc1ccccc1 (stereo not given)	18.4	46.2*	22.3	.	.	9.3	-5.0	62.9*
Oc1ccc(/C=N/Nc2cc(N3CCOCC3)nc(N3CCOCC3)n2)cc1O	-29.0	3.6	27.4	i	.	1.2	.	.
NCCNc1ccc(C(=O)N2c3ccccc3Sc3ccccc32)cc1[N+](=O)[O-]	31.6	64.9*	29.2	i	-3.8	-30.2	-2.2	111.0*
O=C(NNC(=O)c1nn(-c2ccc(F)cc2)ccc1=O)c1ccc(Cl)cc1	-3.8	70.7*	-16.8	i	2.1	-9.2	-2.9	87.7*
COc1ccc(C(=O)Nc2ccc3oc(-c4cccnc4)nc3c2)cc1OC	10.1	6.5	5.0	+	.	-0.4	.	.
SMILES	DNA FID counter	UBC13 polyUb	Apaf-1 inh	Neddyl block	RAD54 inh	RAD52 anneal inh	Casp3 UBC13 ctr	UBC13 confirm
CCO[C@H]1OC(C(=O)N2CCOCC2)=C[C@@H](C2CCCCC2)[C@@H]1CCCO	.	.	.	.	-6.9	4.8	.	.
CCOC(=O)c1ccc(NC(=O)c2nc[nH]c2C(=O)NCC(=O)OC(C)(C)C)cc1	.	51.7*	24.7	i	1.0	.	-2.3	27.8
Cc1ccc(C)c(OCC(=O)Nc2c(C)n(C)n(-c3ccccc3)c2=O)c1	.	-1.7	7.1	i	-5.6	-9.0	.	.
O=C(Nc1cccc(F)c1)c1cc(S(=O)(=O)NCCC2=CCCCC2)ccc1F	-6.4	47.9*	22.3	i	2.0	.	-2.4	29.7
C[C@@H]1CCCCO[C@H](CN(C)C(=O)Nc2cccc3ccccc23)[C@H](C)CN([C@H](C)CO)C(=O)c2cc(NS(=O)(=O)c3ccc(Cl)cc3)ccc2O1	.	.	.	.	-3.7	-1.1	.	.
O=C(CCc1ccccc1)NNC(=O)C1CCCCC1	-3.4	-7.5	-11.4	i	-1.9	.	.	.
NC(=O)c1nsc(C(=O)N(c2cccc(F)c2)C(C(=O)NC2CCCC2)c2ccc(O)cc2)c1N (stereo not given)	-16.7	48.1*	9.7	i	-13.6	-9.6	-1.3	51.2*
COc1cccc(CN2CCC3(CC2)CN(C(=O)C2CC2)[C@H](CO)c2[nH]c4cc(OC)ccc4c23)c1	.	.	.	.	.	1.5	.	.
O=CNc1cc(-c2ccc(C(=O)NC3CC3)cc2)cn2c(-c3ccccc3)cnc12	.	.	.	i	10.5	-51.7	.	.
Cc1nc2ccccn2c1C(=O)N/N=C/c1ccccc1[N+](=O)[O-]	0.9	63.3*	-28.1	i	-1.2	-17.7	-5.1	-3.1
C[C@H]1CN([C@@H](C)CO)C(=O)Cc2cc(NC(=O)Cn3cnnn3)ccc2O[C@H]1CN(C)C(=O)Nc1cccc2ccccc12	.	.	.	.	-0.7	.	.	.
CO[C@H]1CN(C)C(=O)c2cc(NC(C)=O)ccc2OC[C@@H](C)N(CCC(F)(F)F)C[C@H]1C	.	.	.	.	-0.5	13.4	.	.
COc1ccc2c3c([nH]c2c1)[C@@H](CO)NCC31CN(C(=O)Nc2ccc3c(c2)OCO3)C1	.	.	.	.	.	10.9	.	.
